ChEMBL document CHEMBL1148639, “A novel series of potent and selective PDE5 inhibitors with potential for high and dose-independent oral bioavailability” (J Med Chem, 2006)
≈ marks a conversion by molar mass, not a printed value. Blank lines part the entries; values can stand above or below the compound they belong to.

How the values were obtained:
[1] = target: T1, cGMP-specific 3',5'-cyclic phosphodiesterase (Homo sapiens, UniProt O76074)
[2] = Distribution coefficient, logD of the compound; format: physicochemical; conditions: octanol/water
[3] = Selectivity for human PDE5 over canine retinal PDE6
Procedure, shortened: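 Ratio of IC50s for PDE5 from human corpus cavernosum and cone PDE6 from canine retina. PDE6 came from the 100 000g supernatant of retina homogenate, purified by anion exchange with a NaCl gradient. Activity was read by scintillation proximity assay with cGMP (3:1 unlabeled:3H) at about 1/3 Km, so IC50 = Ki. Buffer was 20 mM Tris-HCl pH 7.4, 5 mM MgCl2 and 1 mg/mL BSA. Incubation ran 30-60 min at 30 °C, keeping turnover below 30%. PDE5 curves spanned 1 nM-10 µM.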

[4] = Ratio of secretory flux to absorptive flux in human Caco-2 cell; format: ADME, cell-based
Procedure, shortened: (§1)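 Human Caco-2 monolayers were used. Papp = amount transported/(time × surface area × initial concentration). Compounds were tested at 25 µM unless stated otherwise. Efflux ratio = secretory flux ÷ absorptive flux.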

[5] = Apparent permeability in human Caco-2 cell at 25 uM; format: ADME, cell-based
Procedure, shortened: as §1

[6] = Half life in dog at 0.5 mg/kg; format: ADME, organism-based, Canis lupus familiaris; design: dose 0.5 mg/kg; conditions: in vivo
Procedure, shortened: (§2)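 Compound was given intravenously to dogs. Pharmacokinetic parameters, including plasma protein binding, are means of n = 2 animals.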

[7] = Stability in dog liver microsome; format: ADME, Canis lupus familiaris; conditions: liver microsomes, read-out: Stability
physchem = conditions: octanol/water, pH 7.4
[8] = Clearance in dog at 0.5 mg/kg; format: ADME, organism-based, Canis lupus familiaris; design: dose 0.5 mg/kg; conditions: in vivo
Procedure, shortened: as §2

[9] = Solubility at pH 7.6; format: physicochemical; conditions: buffer
Procedure, shortened: (§3)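 Solid was removed by filtration (with filter-binding check) or double centrifugation. The pH of the soluble fraction was measured, and the solution was diluted in mobile phase and quantified by HPLC or MS. Bulk form was checked by microscopy.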

[10] = Volume of distribution in dog at 0.5 mg/kg; format: ADME, organism-based, Canis lupus familiaris; design: dose 0.5 mg/kg; conditions: in vivo, read-out: Vdss
Procedure, shortened: as §2

[11] = Plasma protein binding in dog at 0.5 mg/kg; format: ADME, organism-based, Canis lupus familiaris; design: dose 0.5 mg/kg; conditions: read-out: PPB (converted)
Procedure, shortened: as §2

[12] = Oral bioavailability in dog at 0.5 mg/kg; format: ADME, organism-based, Canis lupus familiaris; conditions: in vivo
[13] = Tmax in dog at 0.5 mg/kg; format: ADME, organism-based, Canis lupus familiaris; design: dose 0.5 mg/kg; conditions: in vivo
[14] = Solubility at pH 7.3; format: physicochemical; conditions: buffer
Procedure, shortened: as §3

[15] = Solubility at pH 7.4; format: physicochemical; conditions: buffer
Procedure, shortened: as §3

[16] = target: T1, cGMP-specific 3',5'-cyclic phosphodiesterase; remark: listed apart in the source
[17] = Solubility at pH 6.95; format: physicochemical; conditions: buffer
Procedure, shortened: as §3

[18] = Oral bioavailability in human; format: ADME, organism-based; conditions: in vivo

IC50 [1]: 12 nM
SMILES: CCCOc1ncc(C(C)=O)cc1-c1nc2c(CC)n(C3CCN(C)CC3)nc2c(=O)[nH]1

logD [2]: 1.2 | IC50 [1]: 9.5 nM
SMILES: CCCOc1ncc(C(C)=O)cc1-c1nc2c(CC)n(C3CN(C)C3)nc2c(=O)[nH]1

logD [2]: 0.6 | Selectivity ratio [3]: 26 | IC50 [1]: 18.2 nM
SMILES: CCCOc1ncc(C(C)=O)cc1-c1nc(=O)c2nn(C3CNC3)c(CCC)c2[nH]1

Selectivity ratio [3]: 153
SMILES: CCCCOc1ncc(C(C)=O)cc1-c1nc(O)c2nn(C3CN(CC)C3)c(CC)c2n1

Selectivity ratio [3]: 43
SMILES: CCCCOc1ncc(C(C)=O)cc1-c1nc(O)c2nn(C3CN(C)C3)c(CC)c2n1

IC50 [1]: 7 nM
SMILES: CCCOc1ncc(C(C)=O)cc1-c1nc2c(CC)n(C3CCNCC3)nc2c(=O)[nH]1

IC50 [1]: 8.2 nM
SMILES: CCc1c2nc(-c3cc(C(C)=O)cnc3OCC(C)C)[nH]c(=O)c2nn1C1CN(C)C1

efflux ratio [4]: 0.8 | IC50 [1]: 1.7 nM | Papp at 25 µM [5]: 33 ×10⁻⁶ cm/s
SMILES: CCCc1nn(C)c2c(=O)[nH]c(-c3cc(C(=O)CN4CCOCC4)ccc3OCC)nc12

half-life [6]: 402 min | half-life [7]: > 120 min | logD (physchem): 1.8 | clearance [8]: 38 mL/min/kg | solubility [9]: 1100 µg/mL (≈ 2360 µM) | Vd [10]: 22 L/kg | efflux ratio [4]: 1 | fraction unbound [11]: 0.4 | IC50 [1]: 3.6 nM | Papp at 25 µM [5]: 53 ×10⁻⁶ cm/s
SMILES: CCCCOc1ncc(C(C)=O)cc1-c1nc2c(CC)n(C3CCN(CC)CC3)nc2c(=O)[nH]1

Selectivity ratio [3]: 29
SMILES: CCCCOc1ncc(C(C)=O)cc1-c1nc(O)c2nn(C3CNC3)c(CC)c2n1

Selectivity ratio [3]: 57
SMILES: CCCCOc1ncc(C(C)=O)cc1-c1nc(O)c2nn(C3CCNCC3)c(CC)c2n1

Selectivity ratio [3]: 58 | IC50 [1]: 2.7 nM
SMILES: CCCOc1ncc(C(C)=O)cc1-c1nc(O)c2nn(Cc3nccn3C)c(CC)c2n1

Selectivity ratio [3]: 69
SMILES: CCCOc1ncc(C(C)=O)cc1-c1nc(O)c2nn(C3CN(C)C3)c(CC)c2n1

Selectivity ratio [3]: 60
SMILES: CCCOc1ncc(C(C)=O)cc1-c1nc(O)c2nn(C3CN(C(C)C)C3)c(CC)c2n1

Selectivity ratio [3]: 55
SMILES: CCCOc1ncc(C(C)=O)cc1-c1nc(=O)c2nn(C3CNC3)c(CC)c2[nH]1

Selectivity ratio [3]: 84
SMILES: CCc1c2nc(-c3cc(C(C)=O)cnc3OCC(C)C)nc(O)c2nn1C1CN(C)C1

logD [2]: 1.5 | Selectivity ratio [3]: 30 | IC50 [1]: 14.7 nM
SMILES: CCCOc1ncc(C(C)=O)cc1-c1nc(O)c2nn(C3CN(C)C3)c(CCC)c2n1

Selectivity ratio [3]: 350
SMILES: CCCCOc1ncc(C(C)=O)cc1-c1nc(O)c2nn(C3CCN(CC)CC3)c(CC)c2n1

half-life [6]: 432 min | half-life [7]: > 120 min | logD (physchem): 2.5 | bioavailability [12]: 91% | clearance [8]: 13 mL/min/kg | Tmax [13]: 1.9 h | solubility [14]: 170 µg/mL (≈ 388 µM) | Vd [10]: 7.8 L/kg | efflux ratio [4]: 0.5 | fraction unbound [11]: 0.34 | IC50 [1]: 5.2 nM | Papp at 25 µM [5]: 28 ×10⁻⁶ cm/s
SMILES: CCCOc1ncc(C(C)=O)cc1-c1nc2c(CC)n(C3CN(C(C)C)C3)nc2c(=O)[nH]1

logD [2]: 0.3 | IC50 [1]: 34 nM
SMILES: CCCOc1ncc(C(C)=O)cc1-c1nc2c(CC)n(C3CNC3)nc2c(=O)[nH]1

Selectivity ratio [3]: 58 | IC50 [1]: 53 nM
SMILES: CCc1c2nc(-c3cc(C(C)=O)cnc3OCCOC)nc(O)c2nn1CCN1CCOCC1

Selectivity ratio [3]: 53
SMILES: CCCOc1ncc(C(C)=O)cc1-c1nc(O)c2nn(C3CCNCC3)c(CC)c2n1

Selectivity ratio [3]: 61
SMILES: CCCOc1ncc(C(C)=O)cc1-c1nc(O)c2nn(C3CN(CC)C3)c(CC)c2n1

half-life [6]: 540 min | half-life [7]: 95 min | logD (physchem): 2.8 | bioavailability [12]: 76% | clearance [8]: 17.5 mL/min/kg | Tmax [13]: 1.4 h | solubility [15]: 390 µg/mL (≈ 889 µM) | IC50 [16]: 5.5 nM | Vd [10]: 13.4 L/kg | efflux ratio [4]: 0.9 | fraction unbound [11]: 0.38 | IC50 [1]: 5.5 nM | Papp at 25 µM [5]: 30 ×10⁻⁶ cm/s
SMILES: CCCCOc1ncc(C(C)=O)cc1-c1nc2c(CC)n(C3CN(CC)C3)nc2c(=O)[nH]1

Selectivity ratio [3]: 77
SMILES: CCCCOc1ncc(C(C)=O)cc1-c1nc(O)c2nn(C3CCN(C)CC3)c(CC)c2n1

IC50 [1]: 21 nM
SMILES: CCCCOc1ncc(C(C)=O)cc1-c1nc2c(CC)n(C3CNC3)nc2c(=O)[nH]1

efflux ratio [4]: 0.7 | IC50 [1]: 17 nM | Papp at 25 µM [5]: 43 ×10⁻⁶ cm/s
SMILES: CCCc1nn(C)c2c(=O)[nH]c(-c3cc(C(C)=O)ccc3OCC)nc12

IC50 [1]: 9.1 nM
SMILES: CCCCOc1ncc(C(C)=O)cc1-c1nc2c(CC)n(C3CCN(C)CC3)nc2c(=O)[nH]1

IC50 [1]: 7.1 nM
SMILES: CCCOc1ncc(C(C)=O)cc1-c1nc2c(CC)n(C3CN(CC)C3)nc2c(=O)[nH]1

half-life [7]: > 120 min | solubility [14]: < 10 µg/mL | IC50 [1]: 2.6 nM | Papp at 25 µM [5]: 37 ×10⁻⁶ cm/s
SMILES: CCCCOc1ncc(C(C)=O)cc1-c1nc2c(CC)n(CCN3CCOCC3)nc2c(=O)[nH]1

Selectivity ratio [3]: 37
SMILES: CCCOc1ncc(C(C)=O)cc1-c1nc(O)c2nn(C3CCN(C)CC3)c(CC)c2n1

half-life [7]: > 120 min | logD (physchem): 2.6 | solubility [17]: 6 µg/mL (≈ 13.3 µM) | efflux ratio [4]: 1.6 | Selectivity ratio [3]: 142 | IC50 [1]: 0.9 nM | Papp at 25 µM [5]: 5 ×10⁻⁶ cm/s
SMILES: CCCCOc1ncc(C(C)=O)cc1-c1nc(O)c2nn(Cc3nccn3C)c(CC)c2n1

Selectivity ratio [3]: 18
SMILES: CCCOc1ncc(C(C)=O)cc1-c1nc(O)c2nn(C3CCN(CC)CC3)c(CC)c2n1

IC50 [1]: 13 nM
SMILES: CCCOc1ncc(C(C)=O)cc1-c1nc2c(CC)n(C3CCN(CC)CC3)nc2c(=O)[nH]1

IC50 [1]: 18 nM
SMILES: CCCCOc1ncc(C(C)=O)cc1-c1nc2c(CC)n(C3CCNCC3)nc2c(=O)[nH]1

IC50 [1]: 6.4 nM
SMILES: CCCCOc1ncc(C(C)=O)cc1-c1nc2c(CC)n(C3CN(C)C3)nc2c(=O)[nH]1

bioavailability [18]: 45% | IC50 [1]: 1.3 nM
SMILES: CCc1c2nc(-c3cc(S(=O)(=O)N4CCN(CC)CC4)cnc3OCCOC)[nH]c(=O)c2nn1Cc1ccccn1
